Test results taken from ChEMBL document CHEMBL1799933, “Discovery of a selective allosteric M1 receptor modulator with suitable development properties based on a quinolizidinone carboxylic acid scaffold” (J Med Chem, 2011).
Residue numbers refer to the chain shown, from its start. The source made the active and inactive calls. The rule behind the calls is not given here.

Key:
[1] = Ratio of drug level in brain to plasma of Sprague-Dawley rat at 10 mg/kg, po; assay type: ADME, organism-based; set-up: dose 10 mg/kg, route oral; settings: read-out: BPR
In short: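 Rats dosed orally at 10 mpk. Plasma, brain and CSF sampled at 2 h and concentrations determined by bioanalysis.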

[2] = Half life in rhesus monkey; assay type: ADME, organism-based, Macaca mulatta; settings: in vivo
[3] = Oral bioavailability in rhesus monkey; assay type: ADME, organism-based, Macaca mulatta; settings: in vivo
[4] = biological target: T1, Muscarinic acetylcholine receptor M1 (Homo sapiens) (UniProt P11229); experiment: Agonist activity at human muscarinic M1 receptor expressed in CHONFAT cells assessed as increase in calcium mobilization at 10 uM preincubated for 4 mins measured after 1 hr by FLIPR assay; assay type: functional, cell-based
T1 sequence (whole entry): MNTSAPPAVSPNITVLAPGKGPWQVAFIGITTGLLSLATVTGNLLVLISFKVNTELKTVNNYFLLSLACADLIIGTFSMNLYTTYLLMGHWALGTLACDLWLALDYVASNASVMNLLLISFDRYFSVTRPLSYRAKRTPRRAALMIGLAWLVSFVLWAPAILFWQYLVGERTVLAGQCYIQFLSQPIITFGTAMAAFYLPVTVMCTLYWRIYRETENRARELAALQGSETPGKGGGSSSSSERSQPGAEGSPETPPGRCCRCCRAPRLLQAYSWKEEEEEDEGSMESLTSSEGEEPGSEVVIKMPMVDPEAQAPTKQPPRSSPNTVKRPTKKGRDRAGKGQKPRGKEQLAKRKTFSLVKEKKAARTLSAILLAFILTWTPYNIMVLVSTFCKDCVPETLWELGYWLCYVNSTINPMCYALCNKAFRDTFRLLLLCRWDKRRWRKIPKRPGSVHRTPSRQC

[5] = Ratio of drug level in cerebrospinal fluid to fraction unbound level in plasma of Sprague-Dawley rat at 10 mg/kg, po; assay type: ADME, organism-based; set-up: dose 10 mg/kg, route oral; settings: in vivo
Mus musculus = experiment: Antiamnesic activity against scopolamine-induced dementia in B6SJL mouse assessed as increase in freezing behavior at 10 mg/kg, ip after 24 hrs; assay type: functional, organism-based; set-up: dose 10 mg/kg
In short: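 Male B6SJL mice, 10 weeks old and naive (n = 12–16/group), were given compound IP in 5% beta-cyclodextrin and/or scopolamine 0.3 mg/kg in 0.9% saline 30 min before training. Training was 2 tone (3 kHz, 85 dB, 30 s)–footshock (0.5 mA, 1 s) pairings 2 min apart. Freezing in the same chamber was video-scored 24 h later.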

[6] = Oral bioavailability in rat at 3 mg/kg; assay type: ADME, organism-based; settings: in vivo
In short: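 Rats (n = 2) dosed orally at 3 mg/kg and IV at 1 mg/kg. Interanimal variability under 20% for all values.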

[7] = Lipophilicity, log P of the compound; assay type: physicochemical; settings: octanol/water
[8] = biological target: T2, Muscarinic acetylcholine receptor M4 (Homo sapiens) (UniProt P08173); experiment: Agonist activity at human muscarinic M4 receptor expressed in CHONFAT cells assessed as increase in acetylcholine-induced calcium mobilization at 10 uM preincubated for 4 mins measured after 1 hr by FLIPR assay; assay type: functional, cell-based
T2 sequence (whole entry): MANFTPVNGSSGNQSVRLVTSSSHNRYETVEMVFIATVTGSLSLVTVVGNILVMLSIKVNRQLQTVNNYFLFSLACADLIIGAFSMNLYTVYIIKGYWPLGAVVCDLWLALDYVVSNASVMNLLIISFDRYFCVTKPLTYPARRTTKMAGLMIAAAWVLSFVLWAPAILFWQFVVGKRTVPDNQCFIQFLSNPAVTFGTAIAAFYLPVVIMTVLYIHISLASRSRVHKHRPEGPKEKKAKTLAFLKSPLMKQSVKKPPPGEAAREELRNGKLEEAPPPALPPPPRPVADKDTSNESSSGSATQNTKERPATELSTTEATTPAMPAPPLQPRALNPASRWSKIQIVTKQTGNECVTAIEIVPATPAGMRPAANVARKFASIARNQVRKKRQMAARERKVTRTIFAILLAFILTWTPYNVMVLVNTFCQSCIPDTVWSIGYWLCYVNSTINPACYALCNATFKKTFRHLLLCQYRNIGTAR
In short: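 CHO-NFAT cells expressing the named muscarinic receptor (human M1–M4; rhesus, dog or rat M1 in CHO-K1) were plated at 25,000 cells/well and grown overnight at 37 °C, 6% CO2. Cells were loaded with 1 μM Fluo-4AM for 1 h, washed, and preincubated 4 min with serially diluted compound (final DMSO 0.67%). They were then stimulated 4 min with an EC20 of ACh, and Ca2+ flux was read by FLIPR384.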

[9] = Clearance in rhesus monkey; assay type: ADME, organism-based, Macaca mulatta; settings: in vivo
[10] = Half life in dog at 3 mg/kg, po and 1 mg/kg, iv; assay type: ADME, organism-based, Canis lupus familiaris; settings: in vivo
In short: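 Dog PK, n = 2 animals. Given orally at 3 mg/kg and intravenously at 1 mg/kg. Interanimal variability under 20% for all values.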

[11] = Metabolic stability in monkey NADPH-fortified hepatic microsomes assessed as oxidative metabolism; assay type: ADME, Macaca mulatta, Liver; settings: rhesus monkey
In short: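 Compound incubated with NADPH-fortified hepatic microsomes from rat, dog, monkey or human. Oxidative metabolism monitored.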

[12] = biological target: T3, Muscarinic acetylcholine receptor M1 (Mus musculus) (UniProt P12657); experiment: Agonist activity at mouse muscarinic M1 receptor expressed in CHOK1 cells assessed as potentiation of acetylcholine-induced calcium mobilization preincubated for 4 mins measured after 1 hr by FLIPR assay; assay type: functional, cell-based; settings: CHO-K1
T3 sequence (whole entry): T1 sequence (whole entry) with A5V, T254S, R320K, A337G, I413V
In short: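 CHO-NFAT cells (CHO-K1 background) expressing mouse M1, plated 25,000/well, grown overnight at 37 °C, 6% CO2. Cells washed in HBSS with 20 mM Hepes, 2.5 mM probenecid, 0.1% BSA, then loaded with 1 μM Fluo-4AM for 1 h at 37 °C. Compound (final 0.67% DMSO) preincubated 4 min, then stimulated 4 min with EC20 ACh. Ca2+ flux read on FLIPR384.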

[13] = Plasma protein binding in human serum by equilibrium dialysis method; assay type: ADME, cell-free; settings: read-out: PPB (converted)
In short: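 Protein binding measured by equilibrium dialysis against rat or human serum.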

Compound `N#CC1(c2ccccn2)CCN(Cc2cc(C(=O)O)c(=O)n3ccccc23)CC1` [MSD-M1PAM] has a Kp [1] of 0.23, a half-life [2] of 3.6 h and a bioavailability [3] of 55%. The Activity [4] was “Active”, the Ratio [5] was 0.3 and the Activity (Mus musculus) was “Active”. The bioavailability [6] was 68%, the logP [7] was 0.15 and the Activity [8] was “inactive”. For the same compound, the clearance [9] was 17 mL/min/kg, the half-life [10] was 4.4 h and the Stability [11] was “Stable”. It also gave an IP [12] of 69 nM and a fraction unbound [13] of 0.291.
